Here are results for 97 compounds from ChEMBL document CHEMBL4513216, “Probing the Open Global Health Chemical Diversity Library for Multistage-Active Starting Points for Next-Generation Antimalarials” (ACS Infect Dis, 2020).

A short description of the series: Toxicity liver stage against HepG2, at 10uM. The settings on record: human, HepG2-A16-CD81EGFP cells; read-out: INHIBITION
It counts as cell-based. Also on record: test concentration 10 uM, cell line HepG2-A16-CD81EGFP. In outline: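 Uninfected HepG2-A16-CD81EGFP cells, 3 × 10^3 per well, 1536-well, plated on prespotted compound at 10 μM final, parasite-free screening media added to match infected plates; puromycin 10 μM positive, DMSO 0.5% negative; run in parallel with 48 h PbLuc assay at 37 °C, 5% CO2; viability by CellTiter-Glo luminescence, normalized to controls.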
Take `CC(C)Oc1cccc(C(=O)C2CCCN(C(=O)c3ccnn3C)C2)c1` (configuration not stated): the cytotoxicity at 10 µM turned out to be 1.3%. Then `O=C(NC(c1ccccc1)c1cccnc1)C1CC1` (configuration not stated), with 2.99%. To `O=C(NC(c1ccc(Cl)cc1)c1cccnc1)C1CC1` (configuration not stated) belongs -3.94%; to `Cn1nc(C(=O)N2CCC(Oc3ccc(C#N)cn3)CC2)ccc1=O`, -3.33%. To `Cn1ccc2c(cnc3nc(-c4ccncc4)nn32)c1=O` belongs -4.17%. As to `Cn1cc(CNS(=O)(=O)c2cc(F)ccc2F)cn1`, the cytotoxicity at 10 µM is -0.439%. Regarding `Cc1nc2[nH]cnc(Nc3ccn(C)n3)c-2n1`, the cytotoxicity at 10 µM is 18.2%. `Cc1cn[nH]c1C1COCCN1Cc1cscn1` (configuration not stated): the cytotoxicity at 10 µM stood at 2.67%. Then `O=S1(=O)NC(c2ccnc(N3CCCCC3)n2)=Nc2ccccc21`, with 18.3%; and `COCCNc1ncc(-c2cccc(F)c2)c(-c2nccn2C)n1`, with 13.4%. To `COc1cccc(CN2CCC(Cc3cnc(CN(C)C)cn3)CC2)c1` belongs -2.82%; to `O=C1CN(C(=O)CCn2c(C(F)(F)F)cc3cccnc32)CCN1`, -13%. To `Cc1nc(Nc2nnc(C)s2)cc(C2CCCN2c2ccncn2)n1` (configuration not stated) belongs -14.3%; to `Cc1cccc(C(=O)N2C[C@@H]3CC[C@H](Oc4cccc(F)c4)[C@@H]3C2)n1`, -14.7%.

For `CC(C)CCN1CCC2(CC1)NCc1ccccc1NC2=O`, the cytotoxicity at 10 µM stood at 3.46%. Regarding `CN(C)S(=O)(=O)NC1CC(=O)N(c2ccccc2Cl)C1` (configuration not stated), the cytotoxicity at 10 µM was 3.57%. With `CC(C)(C)CNC(=O)c1ccc(C(=O)O)cc1`, the cytotoxicity at 10 µM was -8.17%. To `COc1ccc(CNc2nc(C3CC3)no2)cc1OC` belongs 4.44%. Take `Cc1[nH]nc2ncc(C(=O)N3CCN(CC(O)C(C)(C)C)CC3)cc12` (configuration not stated): the cytotoxicity at 10 µM is 4.41%. To `COc1ccccc1NC(=O)CC(C)NCc1scnc1C` (configuration not stated) belongs 0.686%. With `Cc1cc(C)c(CNC(=O)NCCNc2ncccn2)c(=O)[nH]1`, the cytotoxicity at 10 µM is -49.4%.

With `Cc1ccc(-n2cnnn2)cc1NCC(=O)Nc1cc(F)ccc1F`, the cytotoxicity at 10 µM was found to be 6.23%.

`O=S(=O)(CCN1CCCCC1Cn1cccn1)c1ccccc1` (configuration not stated): the cytotoxicity at 10 µM is -8.66%. To `FC(F)(F)C1CCc2nnc(CNCc3cccs3)n2C1` (configuration not stated) belongs 2.9%; to `NC(=O)CCCNC(=O)c1cc(Br)c2c(c1)OCCO2`, 9.31%.

With `CCN(CC)C(=O)CCCNC(=O)Cc1nc(-c2ccco2)oc1C`, the cytotoxicity at 10 µM is 1.57%. As to `Cc1cc(C2CN(CC(=O)NCc3ccco3)CCO2)ccc1F` (configuration not stated), the cytotoxicity at 10 µM is 4.29%. To `Cc1cc(C)n(-c2ccc(N3CCCSCC3)nc2)n1` belongs -2.08%; to `Cc1cc(Br)oc1C(=O)N1CCC(N(C)C)CC1`, -4.71%; to `COc1ccc(-c2nc(CN3CC(n4cccn4)C3)no2)cc1`, -3.08%. Regarding `COCCN(Cc1cccnc1)S(=O)(=O)c1ccc(F)cc1C`, the cytotoxicity at 10 µM is -5.06%. For the compound `CCCS(=O)(=O)N1CCC(Oc2ccc(C#N)cc2)CC1`, the cytotoxicity at 10 µM was 3.82%. Take `CN1CC(NC(=O)CCCc2cc(Cl)sc2Cl)CCC1=O` (configuration not stated): the cytotoxicity at 10 µM was -5.01%. To `CCc1nc(C(=O)N2CCN(C(=O)CCc3ccccc3)CC2)c[nH]1` belongs 5.92%; to `COc1cccc(CN(C)Cn2nc(C(C)(C)C)ccc2=O)c1`, 1.12%; to `CCc1ncncc1C(=O)Nc1ccc2ccn(CCN(C)C)c2c1`, 6.11%. To `Cc1n[nH]c(C)c1NC(=O)CN(CC(O)c1ccc(F)cc1)C1CC1` (configuration not stated) belongs -7.3%; to `CCC(NC(=O)NCc1cc(Cl)ccc1OC)c1noc(C)n1` (configuration not stated), 4.06%. Then `CCOc1ccc(OC2CCCN(c3cnn(C)c3)C2=O)cc1` (configuration not stated), with 0.118%. As for `CCN1CCOC(CNc2nccc(OC)n2)C1` (configuration not stated), the cytotoxicity at 10 µM was -0.572%. Regarding `CCC(SC)C(=O)N1CCC(n2ccnn2)CC1` (configuration not stated), the cytotoxicity at 10 µM was -41.5%.

Consider `c1ccc(CN2CCC(NCCc3ccc4c(c3)CCO4)CC2)nc1`, for which the cytotoxicity at 10 µM was found to be 3.73%.

Take `CCSCCC(=O)NC1CCN(C(C)c2ccccc2)CC1` (configuration not stated): the cytotoxicity at 10 µM was -1.22%.

Consider `CCOCCC(=O)N1CC(=O)Nc2cc(Br)ccc21`, for which the cytotoxicity at 10 µM turned out to be 6.87%. With `Cc1cnn(C2CN(Cc3nnc(-c4ccccc4Cl)o3)C2)c1`, the cytotoxicity at 10 µM was -2.76%. To `CCC(C)(C)CC(=O)NC(C)C(=O)Nc1ccc(-n2cncn2)cc1` (configuration not stated) belongs 3.47%; to `COc1ccccc1N1CCC(CNCc2c(C)nn(C)c2OC)C1` (configuration not stated), 5.28%; to `COCCOCC(=O)N(C)Cc1ccc(OCc2cccs2)cc1`, 4.38%. Turning to `O=S(=O)(CC1CCCCO1)Nc1cc(F)ccc1-n1cccn1` (configuration not stated), the cytotoxicity at 10 µM stood at 7.71%. Consider `COC[C@@H]1CCC[C@]12CN(S(=O)(=O)c1cn(C)cn1)CCO2`, for which the cytotoxicity at 10 µM came out at 4.06%.

In the case of `Cn1c2c(c(=O)n1C)CN(C(=O)c1ccncc1F)CCC2`, the cytotoxicity at 10 µM is -95%.

As for `Cc1cnc(N2CCOC3(COCCN(c4nccs4)C3)C2)nc1` (configuration not stated), the cytotoxicity at 10 µM is -114%. Then `COCC(=O)NCc1cc(=O)n2c(n1)CN(Cc1cccs1)CCC2`, with -96.5%; and `CC(C)c1nccc([C@H]2C[C@@H]3CCN(Cc4ccoc4)C[C@H]3O2)n1`, with -4.45%. To `COCC(=O)N1CCC2(CC1)CC(CC(=O)NC1CC1)c1ccccc12` (configuration not stated) belongs 0.873%; to `Nc1ccnc(N2CCCC(CCc3ccccc3)(C(=O)O)C2)n1` (configuration not stated), 3.33%; to `CN(CCO)Cc1nnc(C2CCN(C(=O)c3cccn3C)CC2)n1C`, -0.537%. To `c1ccc2c(c1)CN(c1ncnc3c1CCNC3)CCO2` belongs 3.13%. As to `COc1ccccc1CCC(=O)N1CCCC(OCc2cccnc2)C1` (configuration not stated), the cytotoxicity at 10 µM worked out at 2.98%. `Cc1nnc(N2CCCC(C(=O)c3cccc(Cl)c3)C2)o1` (configuration not stated): the cytotoxicity at 10 µM came to 6.14%. To `Cc1cccnc1CCNCC1(O)CCCN(CC2CCCCC2)C1=O` (configuration not stated) belongs -203%. In the case of `O=C(NCc1noc(C2CCCO2)n1)c1cn2ccsc2n1` (configuration not stated), the cytotoxicity at 10 µM is -3.77%.

For `CC(C)(C)SCCNC(=O)[C@@]12CNC[C@@H]1CN(S(C)(=O)=O)C2`, the cytotoxicity at 10 µM stood at 0.251%. To `O=C(N1CCC2(CC1)[C@H](O)C[C@@H]2O)C1(c2ccccc2F)CC1` belongs 6.1%; to `CNCCNc1ccc(-c2nc(-c3cccc(OC)c3OC)no2)cn1`, -2.4%; to `CC(C)(O)c1cn(C2CCN(c3ncccc3Cl)CC2)nn1`, -46.4%.

Take `Cc1cnccc1N1CCN(C[C@]2(O)CCCN3CCCC[C@@H]32)CC1`: the cytotoxicity at 10 µM was determined as 10.4%. For the compound `COc1ccc(Cc2c(O)nc(SC)n(-c3ccccc3)c2=O)cc1`, the cytotoxicity at 10 µM was determined as 1.76%. To `CCn1nc(CC(C)C)cc1C(=O)N1CCC(n2cnnc2)CC1` belongs -7.71%. To `OCC1CCCCN1CCCNCc1cc(O)c2cc(F)ccc2n1` (configuration not stated) belongs -39.2%; to `Fc1ccc(CN2CCCC3(CCN(Cc4ncc[nH]4)C3)C2)cc1F` (configuration not stated), -12%; to `Cc1cccc(-c2ncc(CNC(C)Cc3ncccc3C)cn2)c1` (configuration not stated), -13.2%. To `Cc1nc(CC(=O)N(CCN2CCOCC2)Cc2ccco2)c(C)s1` belongs -3.71%. Regarding `CCOc1ncccc1C(=O)N1CCN(C)C2(CCN(C)CC2)C1`, the cytotoxicity at 10 µM is -0.351%. Then `CCCOC1CCCN(C(=O)c2ccc(S(N)(=O)=O)cc2)C1` (configuration not stated), with -13.6%. With `Cc1cc(Nc2nc(C)cs2)nc(C2CCCCN2CCO)n1` (configuration not stated), the cytotoxicity at 10 µM turned out to be 1.8%. To `O=C(c1cnccn1)N1CCN(Cc2cscn2)CC1` belongs -8.36%; to `Cn1c(C2CC2)nc2c1CCN(Cc1nc(-c3ccsc3)no1)C2`, 8.73%.

In the case of `CCn1cc(NC(=O)NCC(c2ccsc2)N(C)C)cn1` (configuration not stated), the cytotoxicity at 10 µM was -8.01%. `COCCOc1ccc(CNCC2CNc3cc(C)nn3C2)cn1` (configuration not stated): the cytotoxicity at 10 µM was -10.7%. To `Cc1nc(C2CCCN(C(=O)Cn3ccccc3=O)C2)sc1C` (configuration not stated) belongs 1.5%. To `O=C(NCCNC(=O)c1scnc1Cl)c1cccs1` belongs -9.44%; to `CCOCCN1CCN(Cc2cccc(C(=O)N(C)C)c2)CC1CC` (configuration not stated), -5.83%.

On to `CCN1CCN(c2ccc(CNC(=O)c3cc(C)on3)cn2)CC1`, for which the cytotoxicity at 10 µM is -11%. `CC(=O)NCCNC(=O)CN1CCOC(Cn2cc(C)cn2)C1` (configuration not stated): the cytotoxicity at 10 µM was -4.44%.

With `CCN1CCOC(CNCc2ccccc2OCc2ccccn2)C1` (configuration not stated), the cytotoxicity at 10 µM was -10.1%. Then `CCOc1cc(C(=O)N2CCCC(c3cc(C(N)=O)[nH]n3)C2)ccn1` (configuration not stated), with -7.37%. To `O=c1[nH]c(CCN2CCCC(Cn3cncn3)C2)nc2ccccc12` (configuration not stated) belongs -8.62%; to `Cc1cc(C)n(CC2CN(Cc3nc(-c4ccoc4)no3)CCO2)n1` (configuration not stated), -8.13%; to `CCN1C(=O)CCC12CCC(NC(=O)NCc1cccnc1)CC2` (configuration not stated), -104%. Then `CN(C)CCN1CCOCC2(C1)CN(Cc1ccsc1)CCO2` (configuration not stated), with -0.439%; and `Cc1ccc(CN2CCC3(CCCN3S(C)(=O)=O)CC2)s1`, with -113%; and `CN(C)C[C@@H]1C[C@@H]2CN(C(=O)c3ccoc3)CC[C@@H]2N1CC1CC1`, with 6.71%.

For `COCCN1CCCn2c(nc(CNS(C)(=O)=O)cc2=O)C1`, the cytotoxicity at 10 µM was -110%.

Take `COCC(=O)NCc1cc(=O)n2c(n1)CN(Cc1ccccc1)CCC2`: the cytotoxicity at 10 µM was -103%. With `Cc1nnc(CN2CCC3(CCC(=O)N(C4CCC(O)CC4)C3)CC2)o1` (configuration not stated), the cytotoxicity at 10 µM was -8.23%. To `CC(C)(C)c1ccc(OCC(N)=O)c(CN2C[C@H]3CC(O)C[C@H]3C2)c1` (some centres not stated) belongs -5.28%.
